Source: ChEMBL document CHEMBL3259588, “Anti-inflammatory drimane sesquiterpene lactones from an Aspergillus species” (Bioorg Med Chem, 2014)
pIC50: −log10 of the molar value. Values belong to the compound of their own block, whether it stands above or below them. The source made the active and inactive calls. The rule behind the calls is not given here.

What was measured:
Assay type in all cases: cell-based
DLD-1 [1] = assay: Inhibition of TNF-alpha/IFN-gamma/IL-1beta-induced human CXCL10 (972 bp) promoter activity expressed in human DLD1 cells up to 260 uM after 24 hrs by luciferase reporter assay relative to untreated-control
How it was run: (§1)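 DLD-1 in 24-well plates, switched to 0.5% FCS without antibiotics a day before lipofection (Lipofectamine 2000, 0.8 µg plasmid) with 972 bp CXCL10 promoter, NF-κB, GAS/Stat1 or ISRE luciferase reporters plus pRL-CMV. Stimulated 24 h with 10 ng/mL TNF-α, 10 ng/mL IFN-γ, 5 ng/mL IL-1β ± compound; Dual-Glo firefly/Renilla read. Stimulation-only = 100%; mean ± SEM, ≥3 experiments.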

[2] = molecular target: T1, Nuclear factor NF-kappa-B complex (Homo sapiens) (UniProt Q00653+P19838+Q04206); assay: Inhibition of NF-kappaB (unknown origin)-induced human CXCL10 (972 bp) promoter activity expressed in TNF-alpha/IFN-gamma/IL-1beta-stimulated human DLD1 cells up to 260 uM after 24 hrs by luciferase reporter assay; details: DLD-1; how it was run: as §1
DLD-1 [3] = assay: Inhibition of TNF-alpha/IFN-gamma/IL-1beta-induced human CXCL10 (972 bp) promoter activity expressed in human DLD1 cells up to 260 uM after 24 hrs by […]-driven luciferase reporter assay; how it was run: as §1
[4] = molecular target: T2, Signal transducer and activator of transcription 1-alpha/beta (Homo sapiens) (UniProt P42224); assay: Inhibition of Stat1 (unknown origin)-induced human CXCL10 (972 bp) promoter activity expressed in TNF-alpha/IFN-gamma/IL-1beta-stimulated human DLD1 cells up to 260 uM after 24 hrs by luciferase reporter assay; details: DLD-1; how it was run: as §1
T2 sequence (whole entry): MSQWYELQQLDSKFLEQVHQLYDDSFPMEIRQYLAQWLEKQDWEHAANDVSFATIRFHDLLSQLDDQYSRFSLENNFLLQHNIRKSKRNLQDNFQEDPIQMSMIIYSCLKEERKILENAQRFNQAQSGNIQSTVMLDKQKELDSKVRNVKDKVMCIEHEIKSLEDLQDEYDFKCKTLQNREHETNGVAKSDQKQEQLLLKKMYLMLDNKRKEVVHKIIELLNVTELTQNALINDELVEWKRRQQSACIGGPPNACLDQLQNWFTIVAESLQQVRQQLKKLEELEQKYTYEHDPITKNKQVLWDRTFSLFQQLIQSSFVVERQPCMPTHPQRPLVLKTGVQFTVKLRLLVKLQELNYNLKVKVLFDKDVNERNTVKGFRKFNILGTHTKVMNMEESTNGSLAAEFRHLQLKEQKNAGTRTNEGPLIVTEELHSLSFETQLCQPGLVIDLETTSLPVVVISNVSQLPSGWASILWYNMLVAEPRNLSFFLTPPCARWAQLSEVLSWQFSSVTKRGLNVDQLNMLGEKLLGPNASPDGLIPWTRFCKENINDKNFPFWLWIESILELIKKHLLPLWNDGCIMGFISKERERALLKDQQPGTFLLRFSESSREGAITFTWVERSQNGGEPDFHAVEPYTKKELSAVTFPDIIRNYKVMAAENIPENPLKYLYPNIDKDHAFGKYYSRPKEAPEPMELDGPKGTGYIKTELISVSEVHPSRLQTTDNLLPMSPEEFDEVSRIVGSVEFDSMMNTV

[5] = (§2) Inhibition of TNF-alpha/IFN-gamma/IL-1beta-induced human CXCL10 (972 bp) promoter activity expressed in human DLD1 cells after 24 hrs by luciferase reporter assay; details: DLD-1, 24 h; how it was run: as §1
DLD-1 [6] = assay: as §2; how it was run: as §1
[7] = Inhibition of TNF-alpha/IFN-gamma/IL-1beta-induced human CXCL10 (972 bp) promoter activity expressed in human DLD1 cells after 24 hrs by […]-driven luciferase reporter assay; details: DLD-1, 24 h; how it was run: as §1
[8] = molecular target: T2, Signal transducer and activator of transcription 1-alpha/beta (Homo sapiens); assay: Inhibition of Stat1 (unknown origin)-induced human CXCL10 (972 bp) promoter activity expressed in TNF-alpha/IFN-gamma/IL-1beta-stimulated human DLD1 cells after 24 hrs by luciferase reporter assay; details: DLD-1; how it was run: as §1
DLD-1 [9] = assay: Inhibition of TNF-alpha/IFN-gamma/IL-1beta-induced human CXCL10 (972 bp) promoter activity expressed in human DLD1 cells assessed as CXCL10 gene expression at 131.5 uM after 5 hrs by RT-PCR method relative to untreated-control
How it was run: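 Cells starved 16 h (0.5% FCS), compound pretreatment 1 h, then TNF-α 10 ng/mL/IFN-γ 10 ng/mL/IL-1β 5 ng/mL for 5 h. Total RNA analysed by two-step qRT-PCR for cxcl10, gapdh-corrected (Pfaffl); induced vs uninduced and treated-induced vs untreated-induced (100%).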

[10] = Cytotoxicity against human DLD1 cells up to 158 uM after 48 hrs by XTT assay; details: dld-1, 48 h
How it was run: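 DLD-1 cells (RPMI 1640, 25 mM HEPES, 10% FCS, 37 °C, 5% CO2) exposed to compound for 48 h; viability read as XTT reduction to coloured formazan.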

DLD-1 [11] = assay: Inhibition of TNF-alpha/IFN-gamma/IL-1beta-induced human CXCL10 (972 bp) promoter activity expressed in human DLD1 cells assessed as reduction in CXCL10 expression pretreated at 131.5 uM for 1 hr prior to 16 hrs cytokine challenge by proteome profiling method relative to untreated-control
How it was run: (§3)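 DLD-1 starved 16 h in 0.5% FCS, seeded 5×10^6 cells/mL, pretreated 1 h with compound, then stimulated 16 h with 10 ng/mL TNF-α, 10 ng/mL IFN-γ, 5 ng/mL IL-1β. Supernatant cytokines/chemokines detected on Human Cytokine Array Panel A antibody array.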

DLD-1 [12] = assay: Inhibition of TNF-alpha/IFN-gamma/IL-1beta-induced human CXCL10 (972 bp) promoter activity expressed in human DLD1 cells assessed as reduction in MIF expression pretreated at 131.5 uM for 1 hr prior to 16 hrs cytokine challenge by proteome profiling method relative to untreated-control; how it was run: as §3
DLD-1 [13] = assay: Inhibition of TNF-alpha/IFN-gamma/IL-1beta-induced human CXCL10 (972 bp) promoter activity expressed in human DLD1 cells assessed as reduction in IL8 expression pretreated at 131.5 uM for 1 hr prior to 16 hrs cytokine challenge by proteome profiling method relative to untreated-control; how it was run: as §3
DLD-1 [14] = assay: Inhibition of TNF-alpha/IFN-gamma/IL-1beta-induced human CXCL10 (972 bp) promoter activity expressed in human DLD1 cells assessed as reduction in CXCL1 expression pretreated at 131.5 uM for 1 hr prior to 16 hrs cytokine challenge by proteome profiling method relative to untreated-control; how it was run: as §3
DLD-1 [15] = assay: Inhibition of TNF-alpha/IFN-gamma/IL-1beta-induced human CXCL10 (972 bp) promoter activity expressed in human DLD1 cells assessed as reduction in IL1-beta expression pretreated at 131.5 uM for 1 hr prior to 16 hrs cytokine challenge by proteome profiling method relative to untreated-control; how it was run: as §3
DLD-1 [16] = assay: Inhibition of TNF-alpha/IFN-gamma/IL-1beta-induced human CXCL10 (972 bp) promoter activity expressed in human DLD1 cells assessed as reduction in IL-27 expression pretreated at 131.5 uM for 1 hr prior to 16 hrs cytokine challenge by proteome profiling method relative to untreated-control; how it was run: as §3
DLD-1 [17] = assay: Inhibition of TNF-alpha/IFN-gamma/IL-1beta-induced human CXCL10 (972 bp) promoter activity expressed in human DLD1 cells assessed as reduction in TNF-alpha expression pretreated at 131.5 uM for 1 hr prior to 16 hrs cytokine challenge by proteome profiling method relative to untreated-control; how it was run: as §3
[18] = molecular target: T1, Nuclear factor NF-kappa-B complex (Homo sapiens); assay: Inhibition of NF-kappaB (unknown origin) expressed human DLD1 cells assessed as reduction in IL1-beta gene expression pretreated at 67.75 uM for 1 hr by RT-PCR method relative to untreated-control; details: DLD-1
How it was run: (§4)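 DLD-1 seeded 5×10^5 cells/mL, grown 24 h, starved 16 h in 0.5% FCS, pretreated with compound 1 h, then stimulated with 10 ng/mL TNF-α, 10 ng/mL IFN-γ, 5 ng/mL IL-1β for 5 h. tnf-α, il-1β, inos mRNA by two-step qRT-PCR, Pfaffl relative quantification, normalised to gapdh; stimulated-untreated control = 100%. Mean ± SEM, three independent experiments.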

[19] = molecular target: T1, Nuclear factor NF-kappa-B complex (Homo sapiens); assay: Inhibition of NF-kappaB (unknown origin) expressed human DLD1 cells assessed as reduction in TNF-alpha gene expression pretreated at 67.75 uM for 1 hr by RT-PCR method relative to untreated-control; details: DLD-1; how it was run: as §4
[20] = molecular target: T1, Nuclear factor NF-kappa-B complex (Homo sapiens); assay: Inhibition of NF-kappaB (unknown origin) expressed human DLD1 cells assessed as reduction in iNOS gene expression pretreated at 67.75 uM for 1 hr by RT-PCR method relative to untreated-control; details: DLD-1; how it was run: as §4
[21] = molecular target: T2, Signal transducer and activator of transcription 1-alpha/beta (Homo sapiens); assay: Inhibition of Stat1 (unknown origin) expressed human DLD1 cells assessed as reduction in IL1-beta gene expression pretreated at 67.75 uM for 1 hr by RT-PCR method relative to untreated-control; details: DLD-1; how it was run: as §4
[22] = molecular target: T2, Signal transducer and activator of transcription 1-alpha/beta (Homo sapiens); assay: Inhibition of Stat1 (unknown origin) expressed human DLD1 cells assessed as reduction in TNF-alpha gene expression pretreated at 67.75 uM for 1 hr by RT-PCR method relative to untreated-control; details: DLD-1; how it was run: as §4
[23] = molecular target: T2, Signal transducer and activator of transcription 1-alpha/beta (Homo sapiens); assay: Inhibition of Stat1 (unknown origin) expressed in human DLD1 cells assessed as reduction in iNOS gene expression pretreated at 67.75 uM for 1 hr by RT-PCR method relative to untreated-control; details: DLD-1; how it was run: as §4

T1 sequence (P19838 whole entry, looked up): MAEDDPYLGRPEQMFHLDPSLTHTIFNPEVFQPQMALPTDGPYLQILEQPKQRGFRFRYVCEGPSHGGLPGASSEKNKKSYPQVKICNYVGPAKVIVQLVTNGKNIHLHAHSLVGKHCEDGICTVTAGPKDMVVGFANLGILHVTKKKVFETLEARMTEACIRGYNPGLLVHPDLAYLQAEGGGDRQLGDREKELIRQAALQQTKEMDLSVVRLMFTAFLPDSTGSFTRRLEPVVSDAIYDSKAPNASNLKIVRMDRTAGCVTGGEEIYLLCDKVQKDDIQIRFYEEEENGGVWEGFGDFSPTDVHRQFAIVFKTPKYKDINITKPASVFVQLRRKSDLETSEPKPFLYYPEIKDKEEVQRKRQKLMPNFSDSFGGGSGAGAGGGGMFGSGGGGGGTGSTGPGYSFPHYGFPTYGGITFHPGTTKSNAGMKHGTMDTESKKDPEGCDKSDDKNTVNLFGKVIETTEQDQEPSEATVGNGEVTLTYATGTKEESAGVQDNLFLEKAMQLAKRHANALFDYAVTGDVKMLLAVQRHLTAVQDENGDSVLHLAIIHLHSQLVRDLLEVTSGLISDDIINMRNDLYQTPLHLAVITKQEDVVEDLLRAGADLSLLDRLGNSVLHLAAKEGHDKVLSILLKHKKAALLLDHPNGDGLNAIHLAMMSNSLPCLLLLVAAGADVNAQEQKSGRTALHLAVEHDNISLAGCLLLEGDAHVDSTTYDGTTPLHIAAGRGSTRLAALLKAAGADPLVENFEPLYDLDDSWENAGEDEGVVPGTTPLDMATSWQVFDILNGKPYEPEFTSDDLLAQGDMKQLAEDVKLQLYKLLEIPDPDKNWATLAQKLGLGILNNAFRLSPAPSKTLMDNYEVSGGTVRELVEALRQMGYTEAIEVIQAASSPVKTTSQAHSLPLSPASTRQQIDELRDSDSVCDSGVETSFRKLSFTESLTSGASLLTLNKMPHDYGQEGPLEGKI
T1 sequence (Q00653 whole entry, looked up): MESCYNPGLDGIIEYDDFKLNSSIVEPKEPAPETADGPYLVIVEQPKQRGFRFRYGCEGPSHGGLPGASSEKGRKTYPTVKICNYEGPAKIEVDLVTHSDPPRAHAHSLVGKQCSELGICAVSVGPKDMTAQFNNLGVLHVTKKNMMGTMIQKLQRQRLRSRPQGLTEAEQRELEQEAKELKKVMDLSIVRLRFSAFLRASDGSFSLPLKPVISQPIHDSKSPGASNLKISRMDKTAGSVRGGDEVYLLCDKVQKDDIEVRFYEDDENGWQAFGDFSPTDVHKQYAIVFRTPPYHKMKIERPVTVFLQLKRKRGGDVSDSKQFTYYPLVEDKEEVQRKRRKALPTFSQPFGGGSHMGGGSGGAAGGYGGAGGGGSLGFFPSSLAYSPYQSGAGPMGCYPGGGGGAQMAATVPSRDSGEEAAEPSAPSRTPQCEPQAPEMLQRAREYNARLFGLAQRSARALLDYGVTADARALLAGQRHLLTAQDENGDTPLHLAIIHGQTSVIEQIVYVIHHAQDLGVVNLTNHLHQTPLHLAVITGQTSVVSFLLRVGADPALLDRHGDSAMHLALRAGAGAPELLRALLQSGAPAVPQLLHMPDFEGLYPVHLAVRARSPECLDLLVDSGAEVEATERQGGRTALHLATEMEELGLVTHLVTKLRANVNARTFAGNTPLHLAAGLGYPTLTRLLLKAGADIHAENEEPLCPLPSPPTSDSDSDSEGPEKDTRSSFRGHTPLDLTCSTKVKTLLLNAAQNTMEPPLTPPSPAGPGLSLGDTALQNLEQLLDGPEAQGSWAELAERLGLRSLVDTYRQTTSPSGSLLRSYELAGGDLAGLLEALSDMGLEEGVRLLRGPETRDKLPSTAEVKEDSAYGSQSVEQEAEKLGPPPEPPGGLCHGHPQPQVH
T1 sequence (Q04206 whole entry, looked up): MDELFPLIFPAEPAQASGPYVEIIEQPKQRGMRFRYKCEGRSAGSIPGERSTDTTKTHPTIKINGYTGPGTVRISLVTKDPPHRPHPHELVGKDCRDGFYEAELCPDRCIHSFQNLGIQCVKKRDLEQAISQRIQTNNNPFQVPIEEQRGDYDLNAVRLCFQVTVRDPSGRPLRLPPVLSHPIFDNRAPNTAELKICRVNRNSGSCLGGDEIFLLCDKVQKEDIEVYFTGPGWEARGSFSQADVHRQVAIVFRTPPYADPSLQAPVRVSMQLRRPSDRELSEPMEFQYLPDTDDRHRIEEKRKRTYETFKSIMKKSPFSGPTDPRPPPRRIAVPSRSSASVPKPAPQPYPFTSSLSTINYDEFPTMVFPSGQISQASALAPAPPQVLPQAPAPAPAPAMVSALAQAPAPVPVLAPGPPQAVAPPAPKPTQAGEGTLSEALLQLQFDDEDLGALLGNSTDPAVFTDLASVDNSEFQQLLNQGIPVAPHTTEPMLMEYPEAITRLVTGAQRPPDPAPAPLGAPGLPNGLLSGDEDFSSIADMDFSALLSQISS

- inhibition [2]: inactive
- inhibition [4]: inactive
SMILES: CCCCCC(=O)O[C@@H]1C=C2CO[C@@H](O)[C@]2(O)[C@@]2(C)[C@H](O)CCC(C)(C)[C@H]12
- inhibition (DLD-1 [1]): inactive
- inhibition (DLD-1 [3]): inactive

- pIC50 [5]: 4.26
- pIC50 [7]: 4.31
- inhibition [8]: Dose-dependent effect
- inhibition [18]: Active
- inhibition [19]: Active
- inhibition [20]: Active
- inhibition [21]: Active
- inhibition [22]: Active
- inhibition [23]: Active
SMILES: CCCCCC(=O)O[C@@H]1C=C2COC(=O)[C@]2(O)[C@@]2(C)[C@H](O)CCC(C)(C)[C@H]12
- inhibition (DLD-1 [6]): Dose-dependent effect
- inhibition (DLD-1 [9]): Active
- Activity [10]: Non-toxic
- inhibition (DLD-1 [11]): Active
- inhibition (DLD-1 [12]): Active
- inhibition (DLD-1 [13]): Active
- inhibition (DLD-1 [14]): Active
- inhibition (DLD-1 [15]): Active
- inhibition (DLD-1 [16]): Active
- inhibition (DLD-1 [17]): Active
